In ChEMBL document CHEMBL3400023, “Synthesis and evaluation of novel amide amino-β-lactam derivatives as cholesterol absorption inhibitors” (Bioorg Med Chem, 2015):

Key:
[1] = Cytotoxicity against MDCK2 cells dosed with micelles after 1 hr; set-up: species or system Canis lupus familiaris; details: dog, mdck-ii
In short: (§1)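 MDCKII cells (wild type or stably expressing hNPC1L1, G418-maintained) seeded at 2 × 10^5 cells/mL 24 h ahead in DMEM/10% FCS. Cells exposed for 1 h, then viability read by MTT assay.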

[2] = Cytotoxicity against MDCK2 cells expressing human NPC1L1 dosed with micelles after 1 hr; set-up: species or system Canis lupus familiaris; details: dog, mdck-ii; in short: as §1
[3] = molecular target: T1, NPC1-like intracellular cholesterol transporter 1 (Homo sapiens) (UniProt Q9UHC9); assay: Inhibition of human NPC1L1 transfected in MDCK2 cells assessed as [3H]cholesterol uptake at 60 uM after 1 hr by liquid scintillation counting analysis; type: cell-based; details: MDCK-II
T1 sequence (whole entry): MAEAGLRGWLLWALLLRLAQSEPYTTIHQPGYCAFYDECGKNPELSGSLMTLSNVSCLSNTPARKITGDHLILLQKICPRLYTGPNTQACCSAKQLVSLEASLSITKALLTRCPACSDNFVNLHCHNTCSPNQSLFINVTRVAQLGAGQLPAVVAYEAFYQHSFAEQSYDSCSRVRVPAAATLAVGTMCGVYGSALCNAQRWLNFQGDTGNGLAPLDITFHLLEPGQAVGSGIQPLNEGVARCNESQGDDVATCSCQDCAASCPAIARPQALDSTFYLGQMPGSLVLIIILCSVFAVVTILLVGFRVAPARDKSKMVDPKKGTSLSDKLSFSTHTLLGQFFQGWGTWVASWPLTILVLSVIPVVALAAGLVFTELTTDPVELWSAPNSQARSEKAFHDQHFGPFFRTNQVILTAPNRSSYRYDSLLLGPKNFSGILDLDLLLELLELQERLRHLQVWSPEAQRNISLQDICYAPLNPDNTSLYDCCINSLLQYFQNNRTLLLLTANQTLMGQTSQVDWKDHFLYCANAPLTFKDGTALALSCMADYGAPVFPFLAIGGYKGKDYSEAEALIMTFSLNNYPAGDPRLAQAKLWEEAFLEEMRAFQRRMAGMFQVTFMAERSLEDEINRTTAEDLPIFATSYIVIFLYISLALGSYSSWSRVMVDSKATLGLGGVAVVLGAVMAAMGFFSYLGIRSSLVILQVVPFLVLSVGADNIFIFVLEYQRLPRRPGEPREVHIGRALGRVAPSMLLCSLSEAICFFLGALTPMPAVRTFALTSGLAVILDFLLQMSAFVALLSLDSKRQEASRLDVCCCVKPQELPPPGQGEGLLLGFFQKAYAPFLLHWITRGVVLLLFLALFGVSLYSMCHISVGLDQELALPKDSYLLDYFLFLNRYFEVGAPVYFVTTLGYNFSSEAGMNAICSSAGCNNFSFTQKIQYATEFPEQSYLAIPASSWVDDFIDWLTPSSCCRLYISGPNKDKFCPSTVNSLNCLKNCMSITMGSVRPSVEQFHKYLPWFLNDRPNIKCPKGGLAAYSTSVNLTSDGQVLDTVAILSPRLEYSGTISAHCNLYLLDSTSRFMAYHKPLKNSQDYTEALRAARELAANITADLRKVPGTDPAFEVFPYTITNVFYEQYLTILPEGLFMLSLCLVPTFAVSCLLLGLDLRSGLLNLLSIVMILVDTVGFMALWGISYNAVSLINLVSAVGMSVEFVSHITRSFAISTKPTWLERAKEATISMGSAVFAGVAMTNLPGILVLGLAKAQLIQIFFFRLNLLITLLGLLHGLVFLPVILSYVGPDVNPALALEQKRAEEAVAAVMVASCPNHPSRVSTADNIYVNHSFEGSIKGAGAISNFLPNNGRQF
In short: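 hNPC1L1/MDCKII cells were seeded in DMEM with 5% LPDS 24 h before treatment, then PBS-washed. Cells were exposed for 1 h to micellar medium carrying [3H]cholesterol (0.18 μCi/mL) plus compound (0–200 μM). They were washed with ice-cold 0.2% fatty acid-free BSA and lysed, and lysate counted by scintillation. Counts were normalised to protein (CPM/mg) and expressed as % inhibition versus untreated cells. Duplicates, three independent experiments.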

Row | Compound | Activity [1] | Activity [2] | inhibition [3] [%]
1 | O=C(N[C@H]1C(=O)N(c2ccc(F)cc2)[C@@H]1c1ccc(O)cc1)c1ccccc1 | Non-toxic | Non-toxic | 60
2 | O=C(/C=C/c1ccc(F)cc1)N[C@H]1C(=O)N(c2ccc(F)cc2)[C@@H]1c1ccc(O)cc1 | Non-toxic | Non-toxic | –
3 | O=C1[C@H](CC[C@H](O)c2ccc(F)cc2)[C@@H](c2ccc(O)cc2)N1c1ccc(F)cc1 [EZETIMIBE] | Non-toxic | Non-toxic | 40
4 | O=C(Cc1ccc(F)cc1)N[C@H]1C(=O)N(c2ccc(F)cc2)[C@@H]1c1ccc(O)cc1 | Non-toxic | Non-toxic | –
5 | O=C(Cc1ccccc1)N[C@H]1C(=O)N(c2ccc(F)cc2)[C@@H]1c1ccc(O)cc1 | Non-toxic | Non-toxic | –
6 | O=C(N[C@H]1C(=O)N(c2ccc(F)cc2)[C@@H]1c1ccc(O)cc1)c1ccc(F)cc1 | Non-toxic | Non-toxic | 60
7 | O=C(/C=C/c1ccccc1)N[C@H]1C(=O)N(c2ccc(F)cc2)[C@@H]1c1ccc(O)cc1 | Non-toxic | Non-toxic | –
